Measured values from different studies.
Lines come from different studies, so protocols differ.
Target: Serine/threonine-protein kinase 4 (STK4, Homo sapiens, UniProt Q13043)
Residues used in one study (Q13043 1-487): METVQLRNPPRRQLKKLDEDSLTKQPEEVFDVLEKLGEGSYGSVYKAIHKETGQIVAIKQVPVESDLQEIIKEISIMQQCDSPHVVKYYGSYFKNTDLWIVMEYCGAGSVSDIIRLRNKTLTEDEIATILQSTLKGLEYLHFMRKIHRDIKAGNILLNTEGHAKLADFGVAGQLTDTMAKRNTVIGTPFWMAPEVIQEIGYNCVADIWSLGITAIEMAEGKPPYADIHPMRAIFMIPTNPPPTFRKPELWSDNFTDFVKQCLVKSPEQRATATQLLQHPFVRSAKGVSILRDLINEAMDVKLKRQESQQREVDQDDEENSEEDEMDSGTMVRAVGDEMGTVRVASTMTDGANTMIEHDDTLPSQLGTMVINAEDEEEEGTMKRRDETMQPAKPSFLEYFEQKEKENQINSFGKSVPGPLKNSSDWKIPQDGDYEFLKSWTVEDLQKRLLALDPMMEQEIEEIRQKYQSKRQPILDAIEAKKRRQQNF

Cn1c2c(Cl)c(Cl)ccc2c2cc(N)[nH]c(=O)c21
ΔTm (thermal stability; DSF; 10 µM): 1.5 °C

COc1ccc2cc(OCC3(C(=O)O)CN(C(=O)c4ccc(F)cc4)C3)ccc2c1
remaining binding (cell-free assay; competition with immobilised ligand; 1 µM): 100%

O=C1Nc2ccc(Cl)cc2C1=Cc1cc(Cl)c(O)c(Cl)c1
remaining signal (cell-free assay; 0.5 µM): 32.5%

C[C@H](c1ccc(F)cc1)N(Cc1cccc(C(=O)O)c1)C(=O)c1cnc2ccccc2c1
remaining binding (cell-free assay; competition with immobilised ligand; 1 µM): 92%

Cn1c2c(Cl)c(Cl)ccc2c2cn[nH]c(=O)c21
ΔTm (thermal stability; DSF; 10 µM): 0.4 °C

CC(C)(O)[C@H]1CC[C@H](Nc2ccc3ncc(-c4cccc(C(F)(F)F)c4)n3n2)CC1
remaining activity (enzyme activity; inhibitor; 1 µM): 90.8%

COc1cc2ncnc(Nc3ccc(Oc4ccccc4)cc3C)c2cc1OC
inhibition (enzyme activity; inhibitor; 1 µM): 1%

CC(=O)C1=C(C)N(c2cccc(C(F)(F)F)c2)C(=O)N[C@@H]1c1ccc(C#N)nc1
remaining binding (cell-free assay; competition with immobilised ligand; 1 µM): 97.5%

CC(C)c1ccc(NC(=O)c2cccs2)c(-c2nc3ccccc3[nH]c2=O)c1
activity vs control (enzyme activity; inhibitor; 1 µM): 118%

Cc1cc(C)c(-n2ccn3nc(-c4cccnc4)cc23)cc1NC(=O)c1cc(C#N)cc(S(F)(F)(F)(F)F)c1
remaining binding (cell-free assay; competition with immobilised ligand; 0.1 µM): 88.5%

CCN1CCN(Cc2ccc(NC(=O)c3ccc(C)c(Oc4ccnc5[nH]ccc45)c3)cc2C(F)(F)F)CC1
inhibition (target engagement in cells; inhibitor; chemoproteomics; Huh-7; 1 µM): -64.5%

O=C(Nc1cccnn1)N1CC(C/C=C/c2cncc(Oc3ccc(C(F)(F)F)cn3)n2)C1
remaining binding (cell-free assay; competition with immobilised ligand; 1 µM): 100%

CNC(=O)c1cc(Oc2ccc(NC(=O)Nc3ccc(Cl)c(C(F)(F)F)c3)cc2)ccn1
inhibition (enzyme activity; inhibitor; 10 µM): 3%

Cc1cc(-n2nc(Cc3cc(F)cc(C(F)(F)F)c3)nc2C)ccc1C(N)=O
remaining binding (cell-free assay; competition with immobilised ligand; 1 µM): 100%

CCC1(CC)NC(=O)c2c(c3ccc(Cl)c(Cl)c3n2C)C1C#N (stereo not shown)
ΔTm (thermal stability; DSF; 10 µM): -0.3 °C

CS(=O)(=O)CCNCc1ccc(-c2ccc3ncnc(Nc4ccc(OCc5cccc(F)c5)c(Cl)c4)c3c2)o1
remaining signal (cell-free assay; 0.5 µM): 99.4%

O=C(Nc1cnn(-c2csc(C(=O)NC3COC3)c2)c1)Nc1c(F)cccc1Cl
remaining activity (enzyme activity; inhibitor; 5 µM): 96.6%

Cn1c2c(c3ccccc31)C(C#N)C(C)(C)NC2=O (stereo not shown)
ΔTm (thermal stability; DSF; 10 µM): 0.2 °C

CCCCNc1ncc2c(-c3ccc(F)cc3)nn(C[C@H]3CC[C@H](N)CC3)c2n1
inhibition (target engagement in cells; inhibitor; chemoproteomics; 20 mM): 48.3%
